Measured values as given in ChEMBL document CHEMBL4033718, “A novel serine racemase inhibitor suppresses neuronal over-activation in vivo” (Bioorg Med Chem, 2017).
pIC50: −log10 of the molar value.

test system: Mus musculus; experiment: In-vivo inhibition of SRR in Arc-LucTg HL mouse brain assessed as reduction in kainate-induced NMDA-type glutamate receptor activation by measuring decrease in bioluminescence signal at 15 mg/kg, po incubated for 3 hrs followed by kainate treatment measured after 2 hrs relative to control; assay type: functional
Summary of the method: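 Arc-Luc Tg hairless mice, baseline-imaged, then dosed 15 mg/kg p.o. in PEG-400 (vehicle controls) under 1.5% isoflurane. Basal imaging 3 h later, then kainate 20 mg/kg i.p. in saline. Luciferin EF 150 mg/kg i.p. Images at 2, 4 and 6 h: 60 s, 4×4 binning, ear-to-eye ROI, strongest of about 5 reads. Fold change vs 0 h; two-tailed t test.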

For O=C(/C=C/c1cc(Br)cc(Br)c1)NC(=S)NNC(=O)Cc1ccccc1, the “fold change (FC)” value was 1.4.

molecular target: T1, Serine racemase (Mus musculus) (UniProt Q9QZX7); experiment: Inhibition of mouse serine racemase assessed as remaining enzyme activity by measuring D-serine production using L-serine as substrate at 1 mM incubated for > 8 hrs
T1 sequence (whole entry): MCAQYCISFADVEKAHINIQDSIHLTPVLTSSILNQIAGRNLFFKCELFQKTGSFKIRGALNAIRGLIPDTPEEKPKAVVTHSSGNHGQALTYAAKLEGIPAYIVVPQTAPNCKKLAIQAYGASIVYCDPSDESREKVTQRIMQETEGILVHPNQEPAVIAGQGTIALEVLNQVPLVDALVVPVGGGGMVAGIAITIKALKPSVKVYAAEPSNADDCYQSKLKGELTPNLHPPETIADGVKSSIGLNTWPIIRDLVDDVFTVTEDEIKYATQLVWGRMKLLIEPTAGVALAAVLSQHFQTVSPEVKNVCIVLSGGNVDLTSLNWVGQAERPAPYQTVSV
Summary of the method: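 Recombinant mouse Srr, 1.25 µg, in 100 mM HEPES pH 8.0 with PLP, 1 mM MgCl2, 5 mM DTT, 1 mM ATP, 20 mM L-Ser and 1 mM inhibitor. Product derivatized with 0.05% DNP in 2 M HCl for 5 min at 30 °C, then EtOH and 10 M NaOH added. A515 read after 10 min at room temperature.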

Going from Cc1ccc(/C=C/S(=O)(=O)NCC(=O)OCc2ccc(Cl)c(Cl)c2)cc1 to Cc1ccc(CNC(=O)NCCNS(=O)(=O)c2cccc(Cl)c2)cc1, the Activity rises from 32% to 36%.

In the case of O=C(COc1ccc(Cl)cc1)NCC(=O)Nc1ccc(F)c(F)c1F, the Activity was 35%.

organism: Homo sapiens; experiment: Inhibition of human serine racemase C2D2 mutant assessed as remaining enzyme activity by measuring D-serine production using L-serine as substrate at 1 mM incubated for > 8 hrs
Summary of the method: (§1)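 Recombinant human SRR C2D2 mutant, 8 µg, in 100 mM HEPES pH 8.0 with PLP, 1 mM MgCl2, 5 mM DTT, 1 mM ATP and 20 mM L-Ser. Product derivatized with 0.05% DNP in 2 M HCl for 5 min at 30 °C, then EtOH and 10 M NaOH added. Absorbance at 515 nm read after 10 min at room temperature.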

Compared with O=C(/C=C/c1ccc(F)cc1)NC(=S)NNC(=O)c1cccs1, O=C(/C=C/c1ccc(F)cc1)NC(=S)NNC(=O)Cc1cccs1 is lower in Activity: 46% for the first, 22% for the second.

First: O=C(/C=C/c1c(F)cc(F)cc1F)NC(=S)NNC(=O)Cc1ccccc1
Second: O=C(/C=C/c1c(F)cc(F)cc1F)NC(=S)NNC(=O)Cc1cccs1
The Activity of the first is lower: 38% for the first, 39% for the second.

First: Cc1ccc(S(=O)(=O)Nc2ccccc2NC(=O)Nc2ccc(Cl)c(Cl)c2)cc1
Second: Cc1ccc(/C=C/S(=O)(=O)NCC(=O)Nc2ccc(OCc3ccccc3)cc2)cc1
The Activity of the first is higher: 77% for the first, 41% for the second.

Compared with COc1cccc(OC)c1/C=C/C(=O)NC(=S)NNC(=O)Cc1cccs1, COc1cccc(OC)c1/C=C/C(=O)NC(=S)NNC(=O)c1cccs1 is higher in Activity: 27% for the first, 31% for the second.

Going from O=C(/C=C/c1ccc(F)cc1)NC(=S)NNC(=O)Cc1ccccc1 to O=C(Cc1ccc(F)cc1)NNC(=S)NC(=O)Cc1ccccc1, the Activity rises from 45% to 62%.

Going from O=C(/C=C/c1cc(Br)cc(Br)c1)NC(=S)NNC(=O)Cc1ccccc1 to O=C(/C=C/c1cc(Br)cc(Br)c1)NC(=S)NNC(=O)CCc1ccccc1, the Activity rises from 20% to 44%.

Going from COc1cccc(OC)c1/C=C/C(=O)NC(=S)NNC(=O)Cc1ccccc1 to Cc1cccc(CC(=O)NNC(=S)NC(=O)Cc2ccccc2)c1, the Activity rises from 32% to 53%.

O=C(Cc1cccs1)NNC(=S)NC(=O)Cc1ccccc1 and O=C(Cc1c(F)cccc1F)NNC(=S)NC(=O)Cc1ccccc1 are the same in Activity: 61% for the first, 61% for the second.

Going from O=C(/C=C/c1ccc(Cl)cc1)NC(=S)NNC(=O)Cc1cccs1 to Cc1ccc(/C=C/C(=O)NC(=S)NNC(=O)Cc2cccs2)cc1, the Activity rises from 23% to 24%.

Compared with CC(C)c1ccc(/C=C/C(=O)NC(=S)NNC(=O)Cc2cccs2)cc1, O=C(/C=C/c1ccc(C(F)(F)F)cc1)NC(=S)NNC(=O)Cc1cccs1 is higher in Activity: 28% for the first, 44% for the second.

Going from O=C(/C=C/c1cc(Br)cc(Br)c1)NC(=S)NNC(=O)Cc1ccc(F)cc1 to O=C(Cc1ccc(F)cc1)NNC(=S)NC(=O)Cc1ccc(F)cc1, the Activity falls from 54% to 49%.

Compared with O=C(Cc1cc(F)cc(F)c1)NNC(=S)NC(=O)Cc1ccccc1, O=C(O)CC(=O)O [MALONIC ACID] is higher in Activity: 55% for the first, 63% for the second.

molecular target: not listed separately; experiment: Inhibition of human serine racemase C2D2 mutant assessed as remaining enzyme activity by measuring D-serine production using L-serine as substrate incubated for > 8 hrs; summary of the method: as §1

Cc1ccc(S(=O)(=O)Nc2ccccc2NC(=O)Nc2ccc(Cl)c(Cl)c2)cc1 and Cc1ccc(/C=C/S(=O)(=O)NCC(=O)Nc2ccc(OCc3ccccc3)cc2)cc1 are within 0.2 log units of each other in pIC50: 3.55 for the first, 3.57 for the second.

Compared with O=C(/C=C/c1cc(Br)cc(Br)c1)NC(=S)NNC(=O)Cc1ccccc1, O=C(O)CC(=O)O [MALONIC ACID] is 0.74 log units lower in pIC50: 3.85 for the first, 3.11 for the second.
